Converted amounts (≈) assume the structure as drawn.
What was measured:
Type in all cases: functional
[1] = test system: Mycobacterium tuberculosis; test: Antitubercular activity against Mycobacterium tuberculosis CNCTC My 331/88 (H37Rv) assessed as inhibition of bacterial growth measured after 14 days of incubation by Sulas semisynthetic medium based assay; conditions: 336 h, time 14 day
Method in brief: (§1)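 Micromethod MIC in Sula's semisynthetic medium. MIC is the lowest concentration inhibiting >99% of the mycobacterial population. Isoniazid was the standard drug.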

[2] = test system: Mycobacterium tuberculosis; test: Antitubercular activity against Mycobacterium tuberculosis CNCTC My 331/88 (H37Rv) assessed as inhibition of bacterial growth measured after 21 days of incubation by Sulas semisynthetic medium based assay; conditions: 504 h, time 21 day; method in brief: as §1
Mycobacterium avium [3] = test: Antitubercular activity against Mycobacterium avium CNCTC My 330/88 assessed as inhibition of bacterial growth measured after 14 days of incubation by Sulas semisynthetic medium based assay; conditions: CNCTC My 330/88, 336 h, time 14 day
Method in brief: (§2)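 M. avium was tested by the micromethod in Sula's semisynthetic medium. Compounds in DMSO at 1000 to 0.5 μmol/L. Incubation at 37 °C, read at 14 and 21 days. MIC is the lowest concentration giving >99% growth inhibition.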

Mycobacterium avium [4] = test: Antitubercular activity against Mycobacterium avium CNCTC My 330/88 assessed as inhibition of bacterial growth measured after 21 days of incubation by Sulas semisynthetic medium based assay; conditions: CNCTC My 330/88, 504 h, time 21 day; method in brief: as §2
Mycobacterium kansasii [5] = test: Antitubercular activity against Mycobacterium kansasii CNCTC My 235/80 assessed as inhibition of bacterial growth measured after 7 days of incubation by Sulas semisynthetic medium based assay; conditions: CNCTC My 235/80, 168 h, time 7 day
Method in brief: (§3)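 Micromethod in Sula's semisynthetic medium. MIC is the lowest concentration inhibiting >99% of the mycobacterial population. Isoniazid was the standard.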

Mycobacterium kansasii [6] = test: Antitubercular activity against Mycobacterium kansasii CNCTC My 235/80 assessed as inhibition of bacterial growth measured after 14 days of incubation by Sulas semisynthetic medium based assay; conditions: CNCTC My 235/80, 336 h, time 14 day; method in brief: as §3
Mycobacterium kansasii [7] = test: Antitubercular activity against Mycobacterium kansasii CNCTC My 235/80 assessed as inhibition of bacterial growth measured after 21 days of incubation by Sulas semisynthetic medium based assay; conditions: CNCTC My 235/80, 504 h, time 21 day; method in brief: as §3

Row | Compound | MIC99 [1] [µM] | MIC99 [2] [µM] | MIC99 (Mycobacterium avium [3]) [µM] | MIC99 (Mycobacterium avium [4]) [µM] | MIC99 (Mycobacterium kansasii [5]) [µM] | MIC99 (Mycobacterium kansasii [6]) [µM] | MIC99 (Mycobacterium kansasii [7]) [µM]
1 | O=c1[nH]c(NCCO)nc2ncn(Cc3ccc4ccccc4c3)c12 | > 500 | > 500 | > 500 | > 500 | > 500 | > 500 | > 500
2 | O=c1[nH]c(N2CC3(COC3)C2)nc2ncn(Cc3ccc4ccccc4c3)c12 | > 500 | > 500 | > 500 | > 500 | > 500 | > 500 | > 500
3 | O=c1[nH]c(N2CCOCC2)nc2ncn(-c3cccc4c3sc3ccccc34)c12 | > 250 | > 250 | > 250 | > 250 | > 250 | > 250 | > 250
4 | O=c1[nH]c(N2CCCC2)nc2ncn(Cc3ccc4ccccc4c3)c12 | 8 (≈ 2.76 µg/mL) | 16 (≈ 5.53 µg/mL) | > 500 | > 500 | > 500 | > 500 | > 500
5 | O=c1[nH]c(N2CCOCC2)nc2ncn(Cc3cccc4ccccc34)c12 | > 500 | > 500 | > 500 | > 500 | > 500 | > 500 | > 500
6 | S=c1[nH]c(=S)c2c(ncn2Cc2ccc3ccccc3c2)[nH]1 | > 500 | > 500 | > 500 | > 500 | > 500 | > 500 | > 500
7 | S=c1[nH]cnc2ncn(Cc3ccc4ccccc4c3)c12 | > 500 | > 500 | > 500 | > 500 | > 500 | > 500 | > 500
8 | O=c1[nH]c(N2CCOCC2)nc2c1ncn2Cc1ccc(Cl)c(Cl)c1 | > 250 | > 250 | > 250 | > 250 | > 250 | > 250 | > 250
9 | CN(C)c1nc2ncn(Cc3ccc4ccccc4c3)c2c(=O)[nH]1 | > 500 | > 500 | > 500 | > 500 | > 500 | > 500 | > 500
10 | COc1ccc(Cn2cnc3nc(N4CCOCC4)[nH]c(=O)c32)cc1 | 32 (≈ 10.9 µg/mL) | 64 (≈ 21.8 µg/mL) | > 500 | > 500 |  | > 500 | > 500
11 | COCCNc1nc2ncn(Cc3ccc4ccccc4c3)c2c(=O)[nH]1 | > 500 | > 500 | > 500 | > 500 | > 500 | > 500 | > 500
12 | O=c1[nH]c(N2CCOCC2)nc2ncn(Cc3ccc(Cl)cc3)c12 | > 500 | > 500 | > 500 | > 500 | 125 (≈ 43.2 µg/mL) | 250 (≈ 86.4 µg/mL) | > 500
13 | c1ccc2cc(Cn3cnc4nc(N5CCOCC5)nc(NCc5ccncc5)c43)ccc2c1 | 8 (≈ 3.61 µg/mL) | 8 (≈ 3.61 µg/mL) | 250 (≈ 113 µg/mL) | 500 (≈ 226 µg/mL) | 64 (≈ 28.9 µg/mL) | 64 (≈ 28.9 µg/mL) | 64 (≈ 28.9 µg/mL)
14 | COc1cccc(Cn2cnc3nc(N4CCOCC4)[nH]c(=O)c32)c1 | 500 (≈ 171 µg/mL) | > 500 |  | > 500 | > 500 | > 500 | > 500
15 | Cn1c(N2CCOCC2)nc2ncn(Cc3ccc4ccccc4c3)c2c1=O | 32 (≈ 12 µg/mL) | 64 (≈ 24 µg/mL) | > 500 | > 500 |  | > 500 | > 500
16 | O=c1[nH]c(N2CCOCC2)nc2ncn(-c3ccsc3)c12 | > 500 | > 500 | > 500 | > 500 | > 500 | > 500 | 
